Results collected from several papers.
Protocols differ between the studies behind these lines.
Target: Serine/threonine-protein kinase TAO2 (TAOK2, Homo sapiens, UniProt Q9UL54)
One construct used (Q9UL54 1-1235): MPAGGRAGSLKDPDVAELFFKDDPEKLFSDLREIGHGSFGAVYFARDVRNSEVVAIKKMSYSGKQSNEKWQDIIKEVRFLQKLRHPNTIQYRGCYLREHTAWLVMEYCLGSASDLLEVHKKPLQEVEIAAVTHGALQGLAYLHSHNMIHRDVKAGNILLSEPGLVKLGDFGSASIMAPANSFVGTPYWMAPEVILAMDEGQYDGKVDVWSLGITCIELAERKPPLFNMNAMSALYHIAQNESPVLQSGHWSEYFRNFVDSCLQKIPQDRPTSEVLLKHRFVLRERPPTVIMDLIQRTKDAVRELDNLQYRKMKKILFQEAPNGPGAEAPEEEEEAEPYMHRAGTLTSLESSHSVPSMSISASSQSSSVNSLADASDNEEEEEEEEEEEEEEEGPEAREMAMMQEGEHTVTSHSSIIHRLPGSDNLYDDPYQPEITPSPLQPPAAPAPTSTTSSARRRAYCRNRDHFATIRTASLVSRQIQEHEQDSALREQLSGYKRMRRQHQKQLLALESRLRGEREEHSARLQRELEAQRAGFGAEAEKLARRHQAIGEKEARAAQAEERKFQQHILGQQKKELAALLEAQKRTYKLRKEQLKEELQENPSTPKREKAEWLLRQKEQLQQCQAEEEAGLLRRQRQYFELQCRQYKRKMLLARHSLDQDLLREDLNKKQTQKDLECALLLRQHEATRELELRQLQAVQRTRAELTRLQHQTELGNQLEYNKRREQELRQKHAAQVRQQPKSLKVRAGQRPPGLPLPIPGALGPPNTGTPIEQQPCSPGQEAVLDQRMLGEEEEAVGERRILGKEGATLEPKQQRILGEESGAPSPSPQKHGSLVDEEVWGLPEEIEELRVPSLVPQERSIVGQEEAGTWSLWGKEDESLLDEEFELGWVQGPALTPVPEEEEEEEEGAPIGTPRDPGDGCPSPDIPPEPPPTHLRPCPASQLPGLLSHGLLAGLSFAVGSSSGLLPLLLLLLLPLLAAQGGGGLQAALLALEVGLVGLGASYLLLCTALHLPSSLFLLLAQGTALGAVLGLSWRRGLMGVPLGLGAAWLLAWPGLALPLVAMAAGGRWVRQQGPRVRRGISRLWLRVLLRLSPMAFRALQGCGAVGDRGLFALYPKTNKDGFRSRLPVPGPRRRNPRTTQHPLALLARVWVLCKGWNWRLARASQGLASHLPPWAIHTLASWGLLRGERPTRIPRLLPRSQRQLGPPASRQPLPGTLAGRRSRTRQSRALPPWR

| Structure (SMILES) | read-out | method | concentration | remaining binding [%] |
| --- | --- | --- | --- | --- |
| Cc1cnn2ncc(-c3ccnc(N(C)C)n3)c2c1 | binding |  | 1 µM | 94 |
| CC(=O)Nc1c(C(C)=O)c(=O)n(C)c2nc(-c3ccc(Cl)cc3Cl)c(-c3ccc(Cl)cc3)cc12 | cell-free assay | competition with immobilised ligand | 1 µM | 88 |
| O=C(c1ccc(Nc2ncc(Cl)c(-c3cc4ccccc4s3)n2)cc1)N1CCC(N2CCCC2)CC1 | binding | competition with immobilised ligand | 1 µM | 66 |
| C=CC(=O)N1CCC(C(=O)NCC(=O)N2CCN(c3nc(-c4cnc(N)nc4C(F)F)nc(N4CCOCC4)n3)CC2)CC1 | binding | competition with immobilised ligand | 1 µM | 72 |
| CNC(=O)[C@@H]1CC[C@@H](n2c(-c3ccc4cnccc4c3)nc3ccc(C(=O)NCc4cccc(C(N)=O)c4)cc32)C1 | binding | competition with immobilised ligand | 1 µM | 98 |
| O=C(NCC1CCOCC1)c1n[nH]cc1NC(=O)c1c(F)cccc1F | binding | competition with immobilised ligand | 1 µM | 100 |
| O=C(c1ccc(Nc2ncc(Cl)c(-c3ccc(Cl)s3)n2)cc1)N1CCC(N2CCCC2)CC1 | binding | competition with immobilised ligand | 1 µM | 65 |
| COc1ccnn2ncc(-c3ccnc(N(C)C)n3)c12 | binding |  | 1 µM | 85 |
| Cc1cnc(Nc2ccc(C(=O)N3CCC(N4CCCC4)CC3)cc2)nc1-c1cc2ccccc2s1 | binding | competition with immobilised ligand | 1 µM | 29 |
| N[C@@H]1CCN(c2nccc(-c3cnn4ncccc34)n2)C1 | binding |  | 1 µM | 100 |
| Cn1nc(C(=O)NCc2ccc(C(=O)O)cc2)cc1-c1ccc2[nH]ccc2c1 | cell-free assay | competition with immobilised ligand | 0.1 µM | 82 |
| C[C@@H](c1ccc(-n2cnc3c(N)ncnc32)cc1)N1CCc2nn(C)c(Cc3ccccc3)c2C1=O | binding | competition with immobilised ligand | 0.1 µM | 70 |
| CCc1ccccc1C(=O)Nc1n[nH]c2c(C)c(F)c(C3C(C#N)=C(C)N(C)C(C)=C3C#N)cc12 | cell-free assay | competition with immobilised ligand | 1 µM | 96 |
| Nc1ncc2c(n1)-c1c([nH]c3ccc(C#CC4CC4)cc13)CCCC2 | binding | competition with immobilised ligand | 1 µM | 90 |
| CC1CCCN1c1nccc(-c2cnn3ncccc23)n1 (stereo not shown) | binding |  | 1 µM | 100 |
| Cc1cc(NC(=O)c2cccc(S(F)(F)(F)(F)F)c2)cc(-n2ccn3nc(-c4cccnc4)cc23)c1 | cell-free assay | competition with immobilised ligand | 1 µM | 91.3 |
| CN(C)c1ncc(F)c(-c2cnn3ncccc23)n1 | binding |  | 1 µM | 79 |
| Cc1nc(Cc2cccc(C(F)(F)F)c2)sc1-c1ccc(C(N)=O)nc1 | cell-free assay | competition with immobilised ligand | 1 µM | 86 |
| FC(F)(F)Oc1cccc(-c2cnc3ccc(-c4ccncc4)nn23)c1 | binding | competition with immobilised ligand | 5 µM | 100 |
| C[C@H]1CCN(c2nccc(-c3cnn4ncccc34)n2)C1 | binding |  | 1 µM | 70 |
| CCCCN(CCCC)C(=O)CN1C[C@H](c2cc(OC)c3c(c2)OCO3)[C@@H](C(=O)O)[C@@H]1CC(C)(C)CCC | cell-free assay | competition with immobilised ligand | 1 µM | 71.1 |
| COc1cnc(Nc2cccc(S(N)(=O)=O)c2)nc1N1CCN(c2ccccc2)C(=O)C1 | binding | competition with immobilised ligand | 1 µM | 95 |
